In ChEMBL document CHEMBL5247671, “Design and Synthesis of Pyrazole-Based Macrocyclic Kinase Inhibitors Targeting BMPR2” (ACS Med Chem Lett, 2023):

Experiments:
[1] = biological target: T1, Bone morphogenetic protein receptor type-2 (Homo sapiens) (UniProt Q13873); assay: Binding affinity to recombinant BMPR2 (unknown origin) assessed as change in melting temperature at 10 uM by DSF assay
T1 sequence (whole entry): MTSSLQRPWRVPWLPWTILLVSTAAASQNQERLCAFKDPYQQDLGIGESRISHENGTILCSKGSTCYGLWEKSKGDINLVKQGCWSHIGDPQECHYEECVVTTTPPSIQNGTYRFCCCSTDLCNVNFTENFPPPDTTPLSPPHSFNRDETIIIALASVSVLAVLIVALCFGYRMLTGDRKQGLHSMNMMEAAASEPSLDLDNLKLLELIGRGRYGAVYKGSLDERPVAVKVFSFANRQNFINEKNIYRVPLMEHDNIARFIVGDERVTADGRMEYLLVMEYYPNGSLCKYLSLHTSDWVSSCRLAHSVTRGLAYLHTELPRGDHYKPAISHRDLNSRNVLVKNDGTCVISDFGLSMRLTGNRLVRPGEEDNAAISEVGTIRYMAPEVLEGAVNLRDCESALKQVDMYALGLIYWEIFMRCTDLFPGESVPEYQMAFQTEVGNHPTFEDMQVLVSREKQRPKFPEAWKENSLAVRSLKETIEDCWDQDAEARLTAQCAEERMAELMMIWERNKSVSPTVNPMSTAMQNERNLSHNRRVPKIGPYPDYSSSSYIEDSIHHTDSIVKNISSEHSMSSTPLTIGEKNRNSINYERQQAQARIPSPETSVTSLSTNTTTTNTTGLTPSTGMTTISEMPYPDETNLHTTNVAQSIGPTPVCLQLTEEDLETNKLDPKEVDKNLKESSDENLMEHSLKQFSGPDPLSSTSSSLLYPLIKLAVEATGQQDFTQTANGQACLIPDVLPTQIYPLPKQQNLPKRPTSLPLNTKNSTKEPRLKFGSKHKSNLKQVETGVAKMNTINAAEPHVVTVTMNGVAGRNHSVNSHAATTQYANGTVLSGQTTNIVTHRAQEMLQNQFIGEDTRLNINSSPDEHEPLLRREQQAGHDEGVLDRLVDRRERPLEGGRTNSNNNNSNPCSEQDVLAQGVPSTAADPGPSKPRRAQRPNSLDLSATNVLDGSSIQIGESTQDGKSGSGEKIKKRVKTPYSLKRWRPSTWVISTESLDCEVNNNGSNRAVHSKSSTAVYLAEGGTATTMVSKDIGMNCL
How it was run: (§1)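 Differential scanning fluorimetry on an in-house panel of 90 recombinant kinases. Stabilization is read as the shift in melting temperature (ΔTm) relative to ligand-free protein. Staurosporine served as the positive control, and binding was also compared against its ΔTm.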

[2] = biological target: T2, Mitogen-activated protein kinase 15 (Homo sapiens) (UniProt Q8TD08); assay: Inhibition of recombinant MAPK15 (unknown origin) at 10 uM by DSF assay relative to staurosporine; how it was run: as §1
T2 sequence (whole entry): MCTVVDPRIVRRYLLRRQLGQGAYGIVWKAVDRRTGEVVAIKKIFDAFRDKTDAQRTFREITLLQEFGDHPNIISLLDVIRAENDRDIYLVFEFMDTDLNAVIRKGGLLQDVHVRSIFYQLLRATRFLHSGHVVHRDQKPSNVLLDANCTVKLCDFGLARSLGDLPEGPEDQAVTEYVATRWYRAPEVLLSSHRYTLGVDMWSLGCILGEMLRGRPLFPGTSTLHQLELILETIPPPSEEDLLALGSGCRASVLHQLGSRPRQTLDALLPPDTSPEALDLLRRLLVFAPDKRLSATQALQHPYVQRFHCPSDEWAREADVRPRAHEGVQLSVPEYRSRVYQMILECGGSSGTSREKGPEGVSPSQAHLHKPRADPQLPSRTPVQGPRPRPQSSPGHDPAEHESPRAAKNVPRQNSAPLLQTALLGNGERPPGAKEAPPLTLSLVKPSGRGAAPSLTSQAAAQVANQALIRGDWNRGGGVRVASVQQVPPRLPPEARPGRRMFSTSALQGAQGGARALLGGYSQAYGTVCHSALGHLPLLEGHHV

[3] = biological target: T3, Bone morphogenetic protein receptor type-2 (Homo sapiens, UniProt Q13873); assay: Inhibition of BMPR2 (174 to end residues) (unknown origin) using MBP as substrate incubated for 60 mins in presence of ATP by ADP Glo assay
T3 sequence (Q13873 whole entry): T1 sequence (whole entry)
How it was run: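 Enzymatic inhibition of the BMPR2 kinase was read out by ADP-Glo detection of ADP formed, and IC50 values were derived from concentration–response data.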

[4] = tested on: T4, Receptor-type tyrosine-protein kinase FLT3 (Homo sapiens), P36888 [D835V]; assay: Inhibition of FLT3 D835V mutant (unknown origin) at 1 uM by Kinomescan assay relative to staurosporine
T4 sequence (whole entry): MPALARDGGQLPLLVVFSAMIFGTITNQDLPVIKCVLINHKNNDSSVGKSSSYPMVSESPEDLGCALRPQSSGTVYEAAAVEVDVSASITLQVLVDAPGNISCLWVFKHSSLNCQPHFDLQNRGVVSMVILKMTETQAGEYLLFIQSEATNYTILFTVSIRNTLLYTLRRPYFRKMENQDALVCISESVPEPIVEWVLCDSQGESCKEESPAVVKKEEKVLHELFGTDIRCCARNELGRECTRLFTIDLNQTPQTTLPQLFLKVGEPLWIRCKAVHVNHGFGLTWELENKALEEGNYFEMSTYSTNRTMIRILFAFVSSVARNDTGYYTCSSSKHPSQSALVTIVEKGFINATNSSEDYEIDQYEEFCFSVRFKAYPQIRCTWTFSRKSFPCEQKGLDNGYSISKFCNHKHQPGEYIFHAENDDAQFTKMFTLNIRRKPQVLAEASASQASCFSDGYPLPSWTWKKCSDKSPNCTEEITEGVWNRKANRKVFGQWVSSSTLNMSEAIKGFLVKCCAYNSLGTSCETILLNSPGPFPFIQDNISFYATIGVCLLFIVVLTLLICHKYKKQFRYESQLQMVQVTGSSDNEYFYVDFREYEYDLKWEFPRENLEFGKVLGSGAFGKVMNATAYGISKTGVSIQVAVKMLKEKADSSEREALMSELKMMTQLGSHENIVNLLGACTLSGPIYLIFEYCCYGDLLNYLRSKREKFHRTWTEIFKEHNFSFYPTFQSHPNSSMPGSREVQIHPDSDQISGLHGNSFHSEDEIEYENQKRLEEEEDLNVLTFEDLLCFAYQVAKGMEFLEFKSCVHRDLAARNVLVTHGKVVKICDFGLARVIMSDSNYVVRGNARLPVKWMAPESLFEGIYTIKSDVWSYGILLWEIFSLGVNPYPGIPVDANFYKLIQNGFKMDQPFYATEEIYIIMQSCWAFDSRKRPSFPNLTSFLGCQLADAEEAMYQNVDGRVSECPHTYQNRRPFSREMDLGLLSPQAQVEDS

[5] = biological target: T2, Mitogen-activated protein kinase 15 (Homo sapiens); assay: Binding affinity to recombinant MAPK15 (unknown origin) assessed as change in melting temperature at 10 uM by DSF assay; how it was run: as §1
[6] = biological target: MAP/microtubule affinity-regulating kinase 3 (Homo sapiens) (UniProt P27448); assay: Inhibition of recombinant MARK3 (unknown origin) at 10 uM by DSF assay relative to staurosporine; how it was run: as §1
Chain of MAP/microtubule affinity-regulating kinase 3 (Homo sapiens) (P27448 whole entry, looked up): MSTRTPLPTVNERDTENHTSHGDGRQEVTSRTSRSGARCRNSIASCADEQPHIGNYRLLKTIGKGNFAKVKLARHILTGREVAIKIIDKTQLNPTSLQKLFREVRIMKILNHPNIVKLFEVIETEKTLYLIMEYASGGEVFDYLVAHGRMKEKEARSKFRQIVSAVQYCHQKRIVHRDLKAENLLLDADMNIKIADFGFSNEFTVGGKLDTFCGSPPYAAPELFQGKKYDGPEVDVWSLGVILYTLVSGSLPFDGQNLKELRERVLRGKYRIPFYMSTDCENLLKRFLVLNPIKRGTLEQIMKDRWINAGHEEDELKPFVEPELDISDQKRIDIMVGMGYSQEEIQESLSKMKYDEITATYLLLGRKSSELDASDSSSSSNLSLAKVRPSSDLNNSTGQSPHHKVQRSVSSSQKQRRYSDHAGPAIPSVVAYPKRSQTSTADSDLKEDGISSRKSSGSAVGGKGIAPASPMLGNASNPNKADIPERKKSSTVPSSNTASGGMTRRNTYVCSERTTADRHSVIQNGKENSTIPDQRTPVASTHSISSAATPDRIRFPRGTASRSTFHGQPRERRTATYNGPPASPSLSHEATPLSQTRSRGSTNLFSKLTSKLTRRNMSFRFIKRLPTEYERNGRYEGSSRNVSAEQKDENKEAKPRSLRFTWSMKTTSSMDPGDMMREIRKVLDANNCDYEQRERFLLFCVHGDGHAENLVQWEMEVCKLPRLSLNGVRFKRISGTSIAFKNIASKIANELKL

ΔTm [1]: 5.8 °C
IC50 [3]: 506 nM
inhibition [4]: 4.5%
inhibition [6]: 22%
SMILES: O=C1NCCc2ccc(cc2)Nc2nccc(n2)Nc2cc1[nH]n2
inhibition [2]: 26%
ΔTm [5]: 3.8 °C
